According to ChEMBL document CHEMBL1154198, “Chemical genetics of Plasmodium falciparum” (Nature, 2010):
Each block holds one compound with its values, some of them ahead of it.

Key:
Plasmodium falciparum [1] = assay: ST_JUDE: Cytotoxicity against Plasmodium falciparum K1; format: functional, organism-based
Procedure, shortened: (§1)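 Asexual P. falciparum grown in human erythrocytes, exposed to compounds for 72 h, and growth read as the DNA quantity in treated versus control cultures. Dose-response run at 12 concentrations from 10 μM to 5 nM.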

Plasmodium falciparum [2] = assay: ST_JUDE: Cytotoxicity against Plasmodium falciparum 3D7; format: functional, organism-based; procedure, shortened: as §1
Plasmodium falciparum [3] = assay: ST_JUDE: Cytotoxicity against Plasmodium falciparum D10 transfected with yeast DHOD; format: functional, organism-based
Plasmodium falciparum [4] = assay: ST_JUDE: Plasmodium falciparum 3D7 EC50 (uM) as measured by SYBR green dye; format: functional, organism-based
[5] = ST_JUDE: Cytotoxicity using luciferase to measure ATP as an indicator of the viability of human foreskin fibroblast cells (BJ); format: toxicity, cell-based
Plasmodium falciparum [6] = assay: ST_JUDE: Cytotoxicity against Plasmodium falciparum V1/S; format: functional, organism-based
[7] = ST_JUDE: Cytotoxicity using luciferase to measure ATP as an indicator of the viability of human epithelial embryonic kidney cells (HEK293); format: toxicity, cell-based
Plasmodium falciparum [8] = assay: ST_JUDE: Cytotoxicity against Plasmodium falciparum W2; format: functional, organism-based
Leishmania major = assay: ST_JUDE: Cytotoxicity using Alamar Blue to measure viability of Leishmania major; format: functional, organism-based
Procedure, shortened: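 L. major promastigotes; drug susceptibility read with Alamar Blue.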

[9] = ST_JUDE: Cytotoxicity using luciferase to measure ATP as an indicator of the viability of human Burkitt''s lymphoma lymphoblast cells (Raji); format: toxicity, cell-based
Plasmodium falciparum [10] = assay: ST_JUDE: Cytotoxicity against Plasmodium falciparum Dd2; format: functional, organism-based
Toxoplasma gondii = assay: ST_JUDE: Growth inhibition of to Toxoplasma gondii, in human U-2OS cells, as measured by luciferase.; format: functional, organism-based; settings: RH, U2OS
Procedure, shortened: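 T. gondii parasites engineered to express luciferase; drug sensitivity read by luminescence.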

Trypanosoma brucei = assay: ST_JUDE: Cytotoxicity using luciferase to measure ATP as an indicator of the viability of Trypanosoma brucei; format: functional, organism-based
Plasmodium falciparum [11] = assay: ST_JUDE: Plasmodium falciparum K1 EC50 (uM) as measured by SYBR green dye; format: functional, organism-based
Plasmodium falciparum [12] = assay: ST_JUDE: Cytotoxicity against Plasmodium falciparum SB-A6; format: functional, organism-based
[13] = ST_JUDE: Cytotoxicity using luciferase to measure ATP as an indicator of the viability of human epithelial hepatocellular carcinoma cells (HepG2); format: toxicity, cell-based

- EC50 (Plasmodium falciparum [4]): 0.439 µM
- EC50 (Plasmodium falciparum [11]): 0.325 µM
Compound: CCN1/C(=C/c2cccc[n+]2C)C=Cc2cc(C)ccc21
- EC50 (Plasmodium falciparum [1]): 1.89 µM
- EC50 (Plasmodium falciparum [2]): 1.5 µM
- EC50 (Plasmodium falciparum [3]): 1.54 µM
- EC50 [5]: > 32.2 µM
- EC50 (Plasmodium falciparum [6]): > 8.27 µM
- EC50 [7]: > 32.2 µM
- EC50 (Plasmodium falciparum [8]): > 8.27 µM
- EC50 (Leishmania major): 0.107 µM
- EC50 [9]: > 32.2 µM
- EC50 (Plasmodium falciparum [10]): 1.7 µM
- EC50 (Toxoplasma gondii): > 17.6 µM
- EC50 (Trypanosoma brucei): 7.21 µM
- EC50 (Plasmodium falciparum [12]): 2.05 µM
- EC50 [13]: > 32.2 µM

- EC50 (Plasmodium falciparum [4]): 0.388 µM
- EC50 (Plasmodium falciparum [11]): 0.172 µM
Compound: OC(CNC1CCCCC1)Cn1c2ccc(Cl)cc2c2cc(Cl)ccc21 (configuration not stated)
- EC50 (Plasmodium falciparum [1]): 0.348 µM
- EC50 (Plasmodium falciparum [2]): 1.39 µM
- EC50 (Plasmodium falciparum [3]): 0.916 µM
- EC50 [5]: > 38.8 µM
- EC50 (Plasmodium falciparum [6]): 0.975 µM
- EC50 [7]: > 38.8 µM
- EC50 (Plasmodium falciparum [8]): 0.177 µM
- EC50 (Leishmania major): > 16.6 µM
- EC50 [9]: > 38.8 µM
- EC50 (Plasmodium falciparum [10]): 0.132 µM
- EC50 (Toxoplasma gondii): > 21.3 µM
- EC50 (Trypanosoma brucei): 1.97 µM
- EC50 (Plasmodium falciparum [12]): 1.05 µM
- EC50 [13]: 17.2 µM

- EC50 (Plasmodium falciparum [4]): 0.395 µM
- EC50 (Plasmodium falciparum [11]): 1.25 µM
Compound: Cc1cccc(CN2CCC(CNC(=S)Nc3ccc4nc(N5CCN(C)CC5)cc(C)c4c3)CC2)c1
- EC50 (Plasmodium falciparum [1]): 0.995 µM
- EC50 (Plasmodium falciparum [2]): 1.14 µM
- EC50 (Plasmodium falciparum [3]): 1.05 µM
- EC50 [5]: 9.56 µM
- EC50 (Plasmodium falciparum [6]): 1.99 µM
- EC50 [7]: 13.6 µM
- EC50 (Plasmodium falciparum [8]): 2.23 µM
- EC50 (Leishmania major): > 18.1 µM
- EC50 [9]: 22.6 µM
- EC50 (Plasmodium falciparum [10]): 0.506 µM
- EC50 (Toxoplasma gondii): > 23.2 µM
- EC50 (Trypanosoma brucei): 4.8 µM
- EC50 (Plasmodium falciparum [12]): 0.708 µM
- EC50 [13]: 6.04 µM

- EC50 (Plasmodium falciparum [4]): 0.901 µM
- EC50 (Plasmodium falciparum [11]): 0.781 µM
Compound: Fc1ccc(Nc2nc(NCc3ccccc3)c3ccccc3n2)cc1
- EC50 (Plasmodium falciparum [1]): 0.962 µM
- EC50 (Plasmodium falciparum [2]): 0.626 µM
- EC50 (Plasmodium falciparum [3]): 0.868 µM
- EC50 [5]: 15.2 µM
- EC50 (Plasmodium falciparum [6]): 2.58 µM
- EC50 [7]: 16.8 µM
- EC50 (Plasmodium falciparum [8]): 3.54 µM
- EC50 (Leishmania major): 0.0024 µM
- EC50 [9]: 13.7 µM
- EC50 (Plasmodium falciparum [10]): 0.644 µM
- EC50 (Toxoplasma gondii): > 22.3 µM
- EC50 (Trypanosoma brucei): 7.89 µM
- EC50 (Plasmodium falciparum [12]): 0.321 µM
- EC50 [13]: 6.78 µM

- EC50 (Plasmodium falciparum [4]): 0.276 µM
- EC50 (Plasmodium falciparum [11]): 0.125 µM
Compound: CCCO/C(O)=C1\C(C)=NC2=C(C(=O)CC(c3ccc(OC)c(OC)c3)C2)C1c1ccccc1OC (configuration not stated)
- EC50 (Plasmodium falciparum [1]): 0.328 µM
- EC50 (Plasmodium falciparum [2]): 0.385 µM
- EC50 (Plasmodium falciparum [3]): 0.414 µM
- EC50 [5]: > 47 µM
- EC50 (Plasmodium falciparum [6]): 0.392 µM
- EC50 [7]: > 47 µM
- EC50 (Plasmodium falciparum [8]): 0.29 µM
- EC50 (Leishmania major): > 20.1 µM
- EC50 [9]: > 47 µM
- EC50 (Plasmodium falciparum [10]): 0.416 µM
- EC50 (Toxoplasma gondii): 16.1 µM
- EC50 (Trypanosoma brucei): 10.4 µM
- EC50 (Plasmodium falciparum [12]): 0.288 µM
- EC50 [13]: > 47 µM

- EC50 (Plasmodium falciparum [4]): 0.661 µM
- EC50 (Plasmodium falciparum [11]): 1.07 µM
Compound: COc1ccc(C2CC(=O)NC3=C2C(=O)CC(c2ccc(F)cc2)C3)cc1OC (configuration not stated)
- EC50 (Plasmodium falciparum [1]): 1.19 µM
- EC50 (Plasmodium falciparum [2]): 1.44 µM
- EC50 (Plasmodium falciparum [3]): 1.85 µM
- EC50 [5]: > 41.4 µM
- EC50 (Plasmodium falciparum [6]): 1.99 µM
- EC50 [7]: > 41.4 µM
- EC50 (Plasmodium falciparum [8]): 1.49 µM
- EC50 (Leishmania major): > 17.7 µM
- EC50 [9]: > 41.4 µM
- EC50 (Plasmodium falciparum [10]): 1.13 µM
- EC50 (Toxoplasma gondii): > 22.7 µM
- EC50 (Trypanosoma brucei): > 39.7 µM
- EC50 (Plasmodium falciparum [12]): 2.09 µM
- EC50 [13]: > 41.4 µM

- EC50 (Plasmodium falciparum [4]): 0.497 µM
- EC50 (Plasmodium falciparum [11]): 0.182 µM
Compound: Cc1ccccc1/N=C1\C=C(NS(=O)(=O)c2ccc(F)cc2)c2ccccc2C1=O
- EC50 (Plasmodium falciparum [1]): 0.0981 µM
- EC50 (Plasmodium falciparum [2]): 0.221 µM
- EC50 (Plasmodium falciparum [3]): 0.161 µM
- EC50 [5]: 5.88 µM
- EC50 (Plasmodium falciparum [6]): 0.114 µM
- EC50 [7]: 6.29 µM
- EC50 (Plasmodium falciparum [8]): 0.216 µM
- EC50 (Leishmania major): > 14.9 µM
- EC50 [9]: 3.14 µM
- EC50 (Plasmodium falciparum [10]): 0.435 µM
- EC50 (Toxoplasma gondii): > 19.1 µM
- EC50 (Trypanosoma brucei): 0.946 µM
- EC50 (Plasmodium falciparum [12]): 0.303 µM
- EC50 [13]: 6.13 µM
